PubChem BioAssay
The source made the active and inactive calls.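 How the source made its calls, unless noted: active means fluorescence slope higher than the sample average by over 3 SD (cut at about -0.22 in these data, passing the limit was not always enough); inactive means the rest.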

Key:
[1] = inhibitors of TNFa-induced NFkB p65 translocation, primary screen, imaging, HUVEC, MLSMR starter and 10KST1 sets (AID 438;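 active means inhibition above 20% together with a positive visual image hit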;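 further: compound added about 3h40 before a 20 min TNFalpha stimulation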;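 on inhibition: signal is the nuclear over cytoplasmic p65 intensity ratio per well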); settings: HUVEC TNFa-induced p65 nuclear translocation; cell count: measured here: nuclei count (cytotoxicity indicator), at 2.08 µM; inhibition: at 2 µM, stronger effect = higher value, 0% TNFa-plus-vehicle, 100% no-TNFa wells
[2] = inhibitors of mutant huntingtin aggregation, primary screen, imaging, exon1htt(103Q)mCFP cells, high-content imaging (AID 483;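 active means visual image review flags a hit and inhibition of aggregation exceeds 20%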;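 further: compound exposure lasted 3 days before fixation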;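 on nuclei count: percent of the per-plate median nuclei count of sample wells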); settings: exon1htt(103Q)mCFP cell line, aggregate imaging, at 2 µM; inhibition of aggregation: stronger effect = higher value; nuclei count: measured here: cell count, toxicity
[3] = inhibitors of E-selectin induction by TNFa, primary screen, imaging, HUVEC, immunofluorescence, MLSMR starter and 10KST1 sets (AID 487;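 active means visually confirmed hit in the image check and inhibition above 20%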;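 on inhibition: signal is fraction of cell area covered by stained E-selectin grains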;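 on nuclei count: 100% = median nuclei count of all wells on the same plate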); settings: HUVEC TNFalpha-induced E-selectin immunofluorescence imaging, at 2 µM; inhibition: stronger effect = higher value; nuclei count: measured here: cell number, toxicity
[4] = target: Voltage-gated potassium channel subunit beta-2 (Rattus norvegicus) (UniProt P62483); test: KvBeta enzyme negative modulators, primary screen, biochemical, NADPH fluorescence (AID 622); settings: recombinant KvBeta, 4-cyanobenzaldehyde reduction, at 10 µM, stronger effect = higher value;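 further: slope of raw intensity against log time taken from 70 to 1610 s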
[5] = target: Voltage-gated potassium channel subunit beta-2 (Rattus norvegicus) (UniProt P62483); test: KvBeta positive modulators, primary screen, biochemical, NADPH fluorescence (AID 623;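 active means NADPH fluorescence slope more negative than the mean of all samples by about 3 SD, 99.7% confidence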;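 further: fluorescence intensity change per second fitted from 20 to 320 s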); settings: Recombinant KvBeta, NADPH fluorescence decrease slope, 10 min; at 10 µM; stronger effect = lower value
[6] = target: Muscarinic acetylcholine receptor M4 (Homo sapiens) (UniProt P08173); test: compounds altering M4/GIRK thallium flux, either direction, primary screen, M4 allosteric agonist project, cell-based, HEK293 M4/GIRK, BTC-AM (AID 625;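 active means fluorescence slope after compound addition differing from the mean of all tested samples at 99.7% confidence, mostly higher but some lower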;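 further: thallium influx through GIRK channels coupled to M4 in HEK293 cells with BTC-AM dye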); settings: at 10 µM, actives lie on both sides
How it was run: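 Material: M4/GIRK1/GIRK2 stable HEK293 cell line. Medium: pH 7.3 thallium assay buffer. Dosing: single compound concentration, 10 µM final. Schedule: 1 h dye loading, 2 min kinetic read. Measured by: kinetic fluorescence with BTC-AM dye. Read-out: post-addition slope, 15–24 s, of baseline-normalized fluorescence. Benchmarks: carbachol and DMSO controls.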

[7] = inhibitors of Sendai virus-induced IRF3 signaling, primary screen, TLR/RLR signaling modifier project, cell-based, Sendai virus stimulus, luciferase, 10K MLSCN set (AID 602276;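 active means inhibition at or above 50% at 10 µM; inactive means inhibition below 50%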;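 further: firefly luciferase from ISG56 promoter only with Renilla not read in this screen; 0% = Sendai virus plus DMSO and 100% = medium plus DMSO without virus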); settings: HEK293 RL24 IRF3 luciferase reporter, at 10 µM, stronger effect = higher value
[8] = inhibitors of poly I:C-induced TLR3 signaling, primary screen, cell-based, poly I:C stimulus, luciferase, 10K MLSCN set (AID 602277;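 active means inhibition of the reporter signal at or above 50%; inactive means inhibition below 50%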); settings: HEK293-TLR3 RL24 IRF3 luciferase reporter, at 10 µM, stronger effect = higher value

Chain of Voltage-gated potassium channel subunit beta-2 (Rattus norvegicus) (P62483 whole entry, looked up): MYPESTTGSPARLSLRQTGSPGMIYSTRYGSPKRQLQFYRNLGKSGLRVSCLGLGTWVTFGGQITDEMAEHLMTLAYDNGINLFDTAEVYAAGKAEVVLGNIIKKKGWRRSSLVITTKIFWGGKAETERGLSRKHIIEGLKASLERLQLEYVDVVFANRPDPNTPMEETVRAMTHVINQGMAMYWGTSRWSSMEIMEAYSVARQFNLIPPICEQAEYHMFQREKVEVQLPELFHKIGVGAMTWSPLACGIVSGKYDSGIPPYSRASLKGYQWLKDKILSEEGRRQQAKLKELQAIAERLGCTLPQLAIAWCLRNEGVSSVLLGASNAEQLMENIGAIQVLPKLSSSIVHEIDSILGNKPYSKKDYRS
Chain of Muscarinic acetylcholine receptor M4 (Homo sapiens) (P08173 whole entry, looked up): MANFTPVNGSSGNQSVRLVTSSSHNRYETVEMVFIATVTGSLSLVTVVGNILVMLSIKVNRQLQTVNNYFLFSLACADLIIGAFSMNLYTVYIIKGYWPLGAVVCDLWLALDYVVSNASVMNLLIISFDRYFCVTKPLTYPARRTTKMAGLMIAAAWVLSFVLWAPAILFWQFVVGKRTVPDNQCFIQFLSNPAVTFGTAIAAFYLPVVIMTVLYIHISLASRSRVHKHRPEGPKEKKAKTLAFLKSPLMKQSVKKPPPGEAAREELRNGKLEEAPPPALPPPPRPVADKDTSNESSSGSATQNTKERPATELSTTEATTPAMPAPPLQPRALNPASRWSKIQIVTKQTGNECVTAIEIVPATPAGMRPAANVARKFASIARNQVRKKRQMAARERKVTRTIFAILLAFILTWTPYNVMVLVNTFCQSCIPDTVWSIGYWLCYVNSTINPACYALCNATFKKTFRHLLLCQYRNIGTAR

| SMILES | cell count [1] | inhibition [1] | inhibition of aggregation [2] | nuclei count [2] | inhibition [3] | nuclei count [3] | fluorescence slope [4] | NADPH fluorescence slope [5] | fluorescence slope [6] | inhibition [7] | inhibition [8] |
| --- | --- | --- | --- | --- | --- | --- | --- | --- | --- | --- | --- |
| CCCOc1nc(N)c(C#N)c(-c2ccccc2F)c1C#N | 359 | 1.2% (inactive) | 10.7% (inactive) | 98.5% | -22.8% (inactive) | 99.6% | -0.547 (inactive) | 2.2e-05 (inactive) | 0.00463 (inactive) | 9.25% (inactive) | 14% (inactive) |
| C=C(C)COc1ccc(-c2nc(N)ncc2Oc2ccccc2OCC)c(O)c1 | 291 | -11% (inactive) | -19.9% (inactive) | 111% | -17.8% (inactive) | 114% | -0.655 (inactive) | 4.1e-05 (inactive) | 0.00507 (inactive) | 17.7% (inactive) | -3.29% (inactive) |
| Cc1cnn(C(=S)NCc2ccco2)c1 | 465 | -13.6% (inactive) | 17.2% (inactive) | 94.5% | -15.2% (inactive) | 99.9% | -0.49 (inactive) | -3.2e-05 (inactive) | 0.0043 (inactive) | 6.4% (inactive) | 1.55% (inactive) |
| CCOC(=O)C1=C(CN2CCOCC2)NC(=O)NC1c1cc(C)ccc1C (centres undefined) | 492 | -3% (inactive) | -1.1% (inactive) | 117% | -30.8% (inactive) | 108% | -0.205 (inactive) | -1.6e-05 (inactive) | 0.00619 (inactive) | 15.4% (inactive) | 7.78% (inactive) |
| Brc1ccc(C2=Nn3c(nnc3-c3ccncc3)SC2)cc1 | 369 | 2.2% (inactive) | -12.9% (inactive) | 123% | -12.7% (inactive) | 117% | -0.544 (inactive) | 3.4e-05 (inactive) | 0.00451 (inactive) | 13.7% (inactive) | 0.85% (inactive) |
| CCC(C)NC(=O)C1(C)CCC(=O)N1Cc1ccccc1OC (centres undefined) | 406 | -14.1% (inactive) | -3.9% (inactive) | 105% | -15.7% (inactive) | 93.9% | -0.512 (inactive) | 0.000141 (inactive) | 0.00751 (inactive) | 12.9% (inactive) | 22.5% (inactive) |
| Cc1cc2c(c(=O)n1CCN(C)C)C(c1ccncc1)C(C#N)=C(N)O2 (centres undefined) | 552 | 7.7% (inactive) | 5% (inactive) | 102% | -74% (inactive) | 155% | -0.484 (inactive) | -1.3e-05 (inactive) | 0.00498 (inactive) | 5.86% (inactive) | 8.13% (inactive) |
| CSc1nc(N2CCOCC2)c2c(c1C#N)CCCCC2 | 690 | -11.9% (inactive) | -18.9% (inactive) | 117% | -4.6% (inactive) | 111% | -0.579 (inactive) | 2.1e-05 (inactive) | 0.00519 (inactive) | 23% (inactive) | 27.5% (inactive) |
| COC(=O)c1oc2ccc(Br)cc2c1NC(=O)CN1CCN(C)CC1 | 240 | 6% (inactive) | -3.2% (inactive) | 94.6% | 30.2% (inactive) | 85.6% | -0.589 (inactive) | 1.6e-05 (inactive) | 0.00465 (inactive) | 1.64% (inactive) | 6.76% (inactive) |
| Cc1ccc(Cn2c(SCC(C)C)nc3c2c(=O)n(C)c(=O)n3C)cc1 | 468 | -1.3% (inactive) | -13.4% (inactive) | 111% | -65.5% (inactive) | 119% | -0.468 (inactive) | -0.000354 (inactive) | 0.00373 (inactive) | 16.7% (inactive) | 14.4% (inactive) |
| CCOC(=O)c1cc(-c2ccc3c(c2)OCO3)nc2onc(C)c12 | 402 | 3.7% (inactive) | 21.3% (inactive) | 64.3% | -64.2% (inactive) | 106% | -0.00965 (inactive) | -7.8e-06 (inactive) | 0.00537 (inactive) | -6.27% (inactive) | -18.4% (inactive) |
| N#CC1=C(N)Oc2n[nH]c(-c3cccs3)c2C1c1cccs1 (centres undefined) | 562 | -15.3% (inactive) | 4.7% (inactive) | 99.1% | -80.1% (inactive) | 113% | -0.396 (inactive) | -1.8e-05 (inactive) | 0.00605 (inactive) | 13.4% (inactive) | 17.8% (inactive) |
| COC(=O)c1c(NC(=O)c2ccc(S(=O)(=O)N3CCOCC3)cc2)sc2c1CCN(C)C2 | 296 | -9.1% (inactive) | 3% (inactive) | 117% | -25.5% (inactive) | 114% | -0.483 (inactive) | -5.3e-05 (inactive) | 0.0054 (inactive) | -9.85% (inactive) | 15.9% (inactive) |
| O=C(c1ccc(Cl)cc1)N(Cc1cccs1)C1CCS(=O)(=O)C1 (centres undefined) | 376 | 0.4% (inactive) | -20.1% (inactive) | 110% | -33.8% (inactive) | 112% | -0.555 (inactive) | -9.2e-05 (inactive) | 0.00385 (inactive) | -5.62% (inactive) | -0.322% (inactive) |
